Experimental data from paper PMC3171567 (Steroids, 2011).
Where a chain is given by its changes, count along the chain named.

Experiments:
[1] = system: prostate, seminal vesicles, and the testes; assay: Urogenital tissue weights in LAPC-4 xenograft mice; assay type: in vivo, male SCID mice; conditions: 31 days, 0.15 mmol/kg; 3 and 5 s.c. b.i.d., 4 and 5-acetate p.o.
Method in brief: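 Male SCID mice, 4–6 weeks old, housed pathogen-free with food and water ad libitum. LAPC-4 cells were scraped into DPBS, pelleted and resuspended in Matrigel (10 mg/ml) at 2.0 × 10^7 cells/mL before inoculation. Vehicle was 0.3% HPC; test compounds were given at 0.15 mmol/kg. After 31 days of treatment, prostate, seminal vesicles and testes were excised and weighed and compared with vehicle controls.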

LAPC-4 xenografts = assay: LAPC-4 prostate cancer xenograft anti-tumor efficacy; assay type: in vivo, male SCID mice; conditions: for efficacy of oral dosing (in words): first study, 0.15 mmol/kg o.d. p.o. up to day 24
[2] = system: AR protein in LAPC-4 tumors; assay: AR protein levels in excised LAPC-4 tumors, western blot; assay type: in vivo, male SCID mice
LNCaP cells = assay: Cell proliferation / viability XTT assay, LNCaP; assay type: cell-based; conditions: Homo sapiens; for GI50: read-out: Cell growth inhibition GI50 LNCaP; for IC50: read-out: IC50 in DHT stimulated LNCaP cells; for inhibition at 10 µM: read-out: inhibition of LNCaP proliferation
LAPC-4 cells = assay: Cell proliferation / viability XTT assay, LAPC-4; assay type: cell-based; conditions: Homo sapiens; for GI50: LAPC4, read-out: Cell growth inhibition GI50 LAPC-4; for IC50: LAPC4, read-out: IC50 in DHT stimulated LAPC4 proliferation
Method in brief: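 Cells moved to steroid-free medium (phenol red-free RPMI, 5% dextran-coated charcoal-treated serum, 1% penicillin/streptomycin) 3 days before plating at 1.5 × 10^4 cells/well. After 24 h attachment, they were given steroid-free medium with ethanol vehicle, androgens and/or test compound, changed every three days. Viability was read by XTT absorbance on day 7. Each result is the average of at least three wells.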

[3] = Toxicity monitoring in LAPC-4 xenograft mice; assay type: in vivo, male SCID mice; conditions: third study; for deaths of mice: 10 mice per group
[4] = target: T1, wild-type AR (in LAPC-4 cells) (Homo sapiens, UniProt P10275); assay type: binding
T1 sequence (P10275 1-920): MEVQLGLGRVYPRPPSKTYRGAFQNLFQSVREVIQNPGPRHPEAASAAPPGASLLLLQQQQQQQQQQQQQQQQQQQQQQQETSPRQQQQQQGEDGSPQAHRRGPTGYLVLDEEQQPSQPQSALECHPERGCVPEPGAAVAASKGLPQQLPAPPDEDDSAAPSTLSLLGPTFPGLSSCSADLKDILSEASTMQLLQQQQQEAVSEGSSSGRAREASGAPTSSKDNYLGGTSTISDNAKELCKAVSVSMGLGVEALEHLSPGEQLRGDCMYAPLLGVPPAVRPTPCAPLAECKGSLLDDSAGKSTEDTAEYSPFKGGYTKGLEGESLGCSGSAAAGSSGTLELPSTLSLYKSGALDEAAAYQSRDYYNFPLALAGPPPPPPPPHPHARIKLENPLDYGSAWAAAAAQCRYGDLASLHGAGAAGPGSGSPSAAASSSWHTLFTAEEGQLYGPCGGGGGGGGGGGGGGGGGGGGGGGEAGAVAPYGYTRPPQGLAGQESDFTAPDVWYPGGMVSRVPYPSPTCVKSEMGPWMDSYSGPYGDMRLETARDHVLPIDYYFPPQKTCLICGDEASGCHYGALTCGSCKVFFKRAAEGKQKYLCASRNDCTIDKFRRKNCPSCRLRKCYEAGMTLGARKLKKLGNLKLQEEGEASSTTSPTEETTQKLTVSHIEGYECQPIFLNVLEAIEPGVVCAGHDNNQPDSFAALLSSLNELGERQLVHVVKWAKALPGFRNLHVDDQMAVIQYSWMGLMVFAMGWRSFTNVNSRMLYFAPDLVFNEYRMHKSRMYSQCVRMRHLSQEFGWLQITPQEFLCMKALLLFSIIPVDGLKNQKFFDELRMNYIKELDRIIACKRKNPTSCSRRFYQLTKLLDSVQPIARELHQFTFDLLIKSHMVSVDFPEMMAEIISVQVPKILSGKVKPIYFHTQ

human CYP17 = human CYP17 (Homo sapiens, UniProt P05093); assay: Acetic acid releasing assay for CYP17 activity in 293T-CYP17 cells; assay type: cell-based; conditions: read-out: CYP17 IC50, each in duplicate
Sequence of human CYP17 (P05093 whole entry): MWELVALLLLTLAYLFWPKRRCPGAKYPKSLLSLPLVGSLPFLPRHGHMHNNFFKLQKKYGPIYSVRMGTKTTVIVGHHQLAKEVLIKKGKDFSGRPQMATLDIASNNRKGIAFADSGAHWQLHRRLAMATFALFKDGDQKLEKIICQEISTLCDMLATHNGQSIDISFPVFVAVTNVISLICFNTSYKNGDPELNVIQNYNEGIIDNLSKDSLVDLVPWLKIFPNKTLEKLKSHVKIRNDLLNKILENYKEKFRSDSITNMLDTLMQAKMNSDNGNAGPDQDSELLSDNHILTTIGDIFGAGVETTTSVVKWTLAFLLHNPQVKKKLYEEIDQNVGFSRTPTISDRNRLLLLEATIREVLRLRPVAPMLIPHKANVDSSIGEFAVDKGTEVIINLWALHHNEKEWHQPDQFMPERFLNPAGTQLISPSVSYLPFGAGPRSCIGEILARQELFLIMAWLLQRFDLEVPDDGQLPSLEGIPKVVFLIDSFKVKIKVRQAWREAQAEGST

[5] = system: androgen receptor expression in LNCaP cells; assay: AR down-regulation in LNCaP cells, western blot densitometry; assay type: cell-based, human; conditions: for AR down-regulation (in words): highest concentration (15 μM) tested
[6] = system: androgen-induced AR transcription; assay: Transcriptional activation luciferase assay; assay type: cell-based, human; conditions: LNCaP, ARR-2 reporter, with or without DHT
Method in brief: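 LNCaP cells were kept steroid-free for 3 days, plated at 1 × 10^5 cells/well, then co-transfected with ARR2-Luc and Renilla pRL-null using Lipofectamine 2000. After 24 h at 37 °C, cells in serum-free phenol red-free RPMI were treated in triplicate with DHT, ethanol vehicle and/or test compound for 18 h. A dual luciferase read-out gave fold induction over control, normalized to Renilla.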

[7] = target: T2, mutant T877A AR (in LNCaP cells) (Homo sapiens, UniProt P10275, T878A); assay type: binding
T2 sequence (P10275 1-920 T878A): T1 sequence (P10275 1-920) with T878A

For `C[C@]12CC[C@H](O)CC1=CC[C@@H]1[C@@H]2CC[C@]2(C)C(c3cccnc3)=CC[C@@H]12` [Compound 3, 3β-Hydroxy-17-(3-pyridyl)androsta-5,16-dien], which “prostate size/weight (in words)” value [1] is on record?
The value was “failed to significantly reduce the size of any of the organs”.

And the “seminal vesicles size/weight (in words)” value [1]?
Its value is “failed to significantly reduce the size of any of the organs”.

What about the “testes size/weight (in words)” value [1] of the same molecule?
The value was “failed to significantly reduce the size of any of the organs”.

What about the “efficacy of oral dosing (in words)” value (LAPC-4 xenografts) of the same molecule?
The value was “neither compound demonstrated any significant efficacy”.

And the “effect on AR levels in tumors (in words)” value ([2]; first study, 0.15 mmol/kg s.c. b.i.d.)?
Its value is “no significant effect on AR levels”.

For `CC(=O)O[C@H]1CC[C@@]2(C)C(=CC[C@@H]3[C@@H]2CC[C@]2(C)C(c4cccnc4)=CC[C@@H]32)C1` [Compound 4, 3β-Acetoxy-17-(3-pyridyl)androsta-5,16-dien, reference compound], which “seminal vesicles size/weight (in words)” value [1] is on record?
The value was “significantly reduced the size of the seminal vesicles”.

What about the “efficacy of oral dosing (in words)” value (LAPC-4 xenografts) of the same molecule?
Its value is “neither compound demonstrated any significant efficacy”.

For `C[C@]12CCC(F)CC1=CC[C@@H]1[C@@H]2CC[C@]2(C)C(n3cnc4ccccc43)=CC[C@@H]12` (stereo partly drawn) [Compound 6, 3ξ-Fluoro-17-(1H-benzimidazol-1-yl)androsta-5,16-dien], which GI50 (LNCaP cells) is on record?
Its GI50 is 8 µM.

What about the IC50 (LNCaP cells) of the same molecule?
The IC50 was 8 µM.

And the inhibition at 10 µM (LNCaP cells)?
Its inhibition at 10 µM is 85%.

And the GI50 (LAPC-4 cells)?
Its GI50 is 16 µM.

And the IC50 (LAPC-4 cells)?
The IC50 was 7 µM.

What about the “changes in mouse weights (in words)” value [3] of the same molecule?
The value was “no changes in mouse weights were observed”.

And the deaths of mice ([3]; 0.15 mmol/kg s.c. once daily)?
Its deaths of mice is “five mice”.

What about the deaths of mice ([3]; 0.15 mmol/kg s.c. twice daily) of the same molecule?
The deaths of mice was “two mice”.

What about the “signs of toxicity at internal examination (in words)” value ([3]; necropsy) of the same molecule?
The value was “no overt signs toxicity were seen”.

What about the EC50 [4] of the same molecule?
Its EC50 is 0.934 µM.

And the “reduction of wild-type AR binding compared to 5” value ([4]; ratio of EC50 to that of 5)?
Its value is 2.3 fold.

And the IC50 (human CYP17)?
The IC50 was 0.15 µM.

What about the AR down-regulation ([5]; 15 μM, 24 hours) of the same molecule?
Its AR down-regulation is 50%.

What about the “AR agonist/antagonist character in transcriptional activation studies” value [6] of the same molecule?
The value was “pure AR antagonists”.

What about the “efficacy versus LAPC-4 xenografts relative to 5” value (LAPC-4 xenografts; on equimolar basis) of the same molecule?
The value was ~ 2 fold.

And the “effect on LAPC-4 tumor growth (in words)” value (LAPC-4 xenografts; third study, 0.15 mmol/kg s.c. once daily)?
Its value is “as effective in inhibiting LAPC-4 tumor growth as twice daily administration of 5”.

What about the EC50 [7] of the same molecule?
Its EC50 is 1.6 µM.

What about the “binding to the mutant AR compared to 5 (in words)” value [7] of the same molecule?
Its value is “not significantly different from binding of 5”.

And the “effect on AR protein levels in tumors (in words)” value ([2]; third study, 0.15 mmol/kg s.c., twice daily administration)?
The value was “only a minor and statistically insignificant effect on AR protein levels”.

With `C[C@]12CC[C@@H](N=[N+]=[N-])CC1=CC[C@@H]1[C@@H]2CC[C@]2(C)C(n3cnc4ccccc43)=CC[C@@H]12` [Compound 8, 3α-Azido-17-(1H-benzimidazol-1-yl)androsta-5,16-dien] as the molecule, how does the GI50 (LNCaP cells) read?
The GI50 was 7 µM.

What about the IC50 (LNCaP cells) of the same molecule?
Its IC50 is 16 µM.

And the inhibition at 10 µM (LNCaP cells)?
Its inhibition at 10 µM is 60%.

What about the GI50 (LAPC-4 cells) of the same molecule?
The GI50 was 19 µM.

What about the IC50 (LAPC-4 cells) of the same molecule?
The IC50 was 19 µM.

What about the EC50 [4] of the same molecule?
Its EC50 is 2.46 µM.

And the “binding affinity to the wild-type AR compared to 5 (in words)” value [4]?
The value was “greatly reduced”.

What about the IC50 (human CYP17) of the same molecule?
Its IC50 is 0.12 µM.

What about the “AR down-regulation (in words)” value [5] of the same molecule?
Its value is “did not cause down-regulation of AR expression”.

What about the “AR agonist/antagonist character in transcriptional activation studies” value [6] of the same molecule?
The value was “pure AR antagonists”.

What about the EC50 [7] of the same molecule?
The EC50 was 4.34 µM.

What about the “binding to the mutant AR compared to 5 (in words)” value [7] of the same molecule?
Its value is “greatly reduced”.

Which “effect on LAPC-4 tumor growth, oral (in words)” value (LAPC-4 xenografts; administered orally as described for 5) does the source give for `C[C@]12CC[C@H](OS(N)(=O)=O)CC1=CC[C@@H]1[C@@H]2CC[C@]2(C)C(n3cnc4ccccc43)=CC[C@@H]12` [Compound 9, 3β-O-Sulfamoyl-17-(1H-benzimidazol-1-yl)androsta-5,16-dien] here?
Its value is “did not show any significant effect on LAPC-4 tumor growth”.

With `C[C@]12CC[C@H](O)CC1=CC[C@@H]1[C@@H]2CC[C@]2(C)C(n3cnc4ccccc43)CC[C@@H]12` (stereo partly drawn) [Compound 10, 3β-Hydroxy-17-(1H-benzimidazol-1-yl)androsta-5-ene] as the molecule, how does the “AR down-regulation (in words)” value [5] read?
Its value is “did not cause down-regulation of AR expression”.

Which results are given for `C[C@]12CC[C@H](O)C[C@@H]1CC[C@@H]1[C@@H]2CC[C@]2(C)C(n3cnc4ccccc43)=CC[C@@H]12` [Compound 15, 3β-Hydroxy-17-(1H-benzimidazol-1-yl)-5α-androsta-16-ene]?
GI50 (LNCaP cells): 17.6 µM; AR down-regulation (in words) [5]: did not cause down-regulation of AR expression
